Screening data from PubChem.
CYP2C19 inhib = human CYP2C19 inhibition | P33261 | CYP2C19 Supersomes, luciferin-H EGE luminescence, 30 min | inhibition, % at 5 µM | hit rate 21% among 96,000;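 active = CYP2C19 inhibition above a set limit at 5 µM in the primary screen, cut at about 50% in these data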;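 also: plate controls were negative control wells for no effect and 2.5 mM tranylcypromine positive control for full effect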
Cav32 inh = human Cav3.2 channel inhibition, primary screen. O95180. Cav3.2-expressing cells, Fluo-4 calcium fluorescence FDSS; hits give low values. B-score at 10 µM. hit rate 4% among 100,000. AID 449739;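 active = single-dose well whose peak fluorescence ratio is a statistical outlier from its plate by either plate-standardised score or position-corrected B-score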
CYP2C9 inhib = human CYP2C9 inhibition; hit rate 20% among 96,000; AID 777; inhibition, % at 5 µM; P11712; CYP2C9 Supersomes, luciferin-H conversion, luminescence;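 active = blocking of liver enzyme CYP2C9 beyond about 50% at 5 µM, limit read from the data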
Target sequence (P11712 whole entry, looked up): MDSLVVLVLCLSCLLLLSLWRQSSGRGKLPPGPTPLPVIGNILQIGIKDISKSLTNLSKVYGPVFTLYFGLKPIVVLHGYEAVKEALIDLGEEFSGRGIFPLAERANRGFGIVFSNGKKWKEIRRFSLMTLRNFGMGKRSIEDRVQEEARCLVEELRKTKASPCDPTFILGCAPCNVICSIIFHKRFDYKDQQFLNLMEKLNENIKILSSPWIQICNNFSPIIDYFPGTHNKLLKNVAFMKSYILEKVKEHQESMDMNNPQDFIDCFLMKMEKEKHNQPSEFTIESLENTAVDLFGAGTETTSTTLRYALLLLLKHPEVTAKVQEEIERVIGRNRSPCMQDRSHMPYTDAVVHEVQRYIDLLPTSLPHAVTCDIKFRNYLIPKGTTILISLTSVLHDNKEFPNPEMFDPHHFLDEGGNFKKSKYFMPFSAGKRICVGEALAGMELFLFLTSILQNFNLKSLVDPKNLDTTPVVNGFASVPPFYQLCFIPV
HIV Rev-RRE inh = disrupts HIV-1 Rev binding to RRE RNA; P05866; Rev peptide-RRE RNA binding, FRET; inhibition, % at 8 µM; hit rate 0.79% among 97,000;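 active = inhibition above the screen-wide mean plus 3 SD, cut at about 35% in these data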;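 also: 0% = median DMSO wells and 100% = median Neomycin B control wells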
Target sequence (P05866 whole entry, looked up): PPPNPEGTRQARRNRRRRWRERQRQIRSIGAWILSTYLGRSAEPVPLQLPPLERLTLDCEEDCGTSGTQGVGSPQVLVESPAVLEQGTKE
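Test system: Cy5-tagged RRE RNA duplex with fluorescein-tagged Rev peptide | Read-out: % inhibition of FRET ratio versus controls | Probe or stimulus: Labelled Rev peptide | Incubation: 5 min RNA-compound premix plus 15 min binding step, 25 °C | Technique: FRET fluorescence readout | Benchmarks: DMSO low control, neomycin B high control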
CYP2C19 activ = cytochrome P450 2C19 (human) activation; P33261; recombinant CYP2C19, luciferin-H EGE luminescence; hits give high values; 0 = fully inhibited enzyme, 1 = untreated enzyme; activation factor at 5 µM; 96,000 tested, under 10 active;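 active = activation factor of at least 2 at 5 µM in the primary screen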;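 also: 0 = wells with 2.5 mM tranylcypromine and 1 = vehicle-only wells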
CYP2C9 act = CYP2C9 (human) activation; hit rate 1.4% among 96,000; recombinant CYP2C9, luciferin-H conversion, luminescence; hits give high values; factor 1 = untreated enzyme, 0 = blocked; activation factor at 5 µM;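 active = activation factor of 2 or more for CYP2C9 at a 5 µM dose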;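 also: 0 = sulfaphenazole-blocked wells and 1 = vehicle-only wells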
* = called active by the depositor; . = not tested or not shown. A selection: hits, their analogues and other compounds. The true share with any hit is near 27%.

SMILES	CYP2C19 inhib	Cav32 inh	CYP2C9 inhib	HIV Rev-RRE inh	CYP2C19 activ	CYP2C9 act
C=CCNc1ncnc2c1[nH]c1ccc(C)cc12	45	1.1	56*	7	0.6	0.4
CC(C)(C)C(=O)COC(=O)CNC(=O)c1ccc(Oc2ccccc2)cc1	22	-3.7*	53*	11	0.8	0.5
CC(=O)c1c(C)[nH]c(C(=O)Nc2c(C)n(C)n(-c3ccccc3)c2=O)c1C	7	0.12	-10	2	0.9	1.1
CCOc1ccc(-c2noc(CCC(=O)O)n2)cc1	0	0.59	-13	8	1	1.1
CCSC1=C(C#N)C(c2cccs2)C(C(=O)OC)=C(C)N1 (configuration not stated)	88*	-2.1	91*	19	0.1	0.1
COc1cc(Cl)ccc1NC(=O)COc1ccccc1C(=O)N1CCN(c2ccc(O)cc2)CC1	79*	.	82*	5	0.2	0.2
COc1ccc(C(=O)CSc2nnc(-c3ccc(C)cc3)o2)cc1	44	0.097	50	0	0.6	0.5
Cc1cc(C)cc(NC(=O)Cn2c(=O)oc3cc(S(=O)(=O)N4CC(C)CC(C)C4)ccc32)c1 (configuration not stated)	31	-4.3*	56*	8	0.7	0.4
CC(=O)c1cc2c(cc1NS(=O)(=O)c1ccc(C)cc1)OCCO2	43	-0.0092	-17	17	0.6	1.2
O=C(NCCOc1nc(N2CCCCC2)nc(N2CCOCC2)n1)Nc1ccccc1	38	-1.7	69*	8	0.6	0.3
CCc1cccc(CC)c1-n1c(SCn2nnc3ccccc3c2=O)nnc1-c1cccnc1	96*	-5.3*	93*	1	0	0.1
O=C1/C(=C/c2ccccc2)NC(=S)N1C(c1ccccc1)c1ccccc1	15	-0.27	60*	19	0.9	0.4
Clc1ccc(Cc2ccc(Cl)nn2)c(Cl)c1	73*	-2.3	21	-1	0.3	0.8
COc1ccccc1-c1nnc(SCC(=O)N2CCC(C)CC2)o1	76*	0.98	-291	-4	0.2	3.9*
O=C(Cc1cccs1)Nc1ccc(NC(=O)c2ccco2)cc1	13	.	72*	10	0.9	0.3
Fc1ccc(CSc2nncn2NC/C=C/c2ccccc2)cc1	69*	-2.7	25	11	0.3	0.8
CCOC(=O)N1CCN(CCC(=O)c2ccc(Cl)cc2)CC1	37	1.9	64*	0	0.6	0.4
CCOC(=O)Nc1sc(NS(=O)(=O)c2ccc(C)cc2)nc1C	4	-0.0037	58*	2	1	0.4
COCCNC(=O)CN(c1ccccc1OC)S(C)(=O)=O	-3	1.2	-5	6	1	1.1
Cc1cccnc1NC(=O)CSc1nnc(Cc2ccccc2)o1	.	0.62	.	-3	.	.
COCCOC(=O)c1cc(C(=O)c2cc(F)ccc2O)coc1=N	.	-0.43	.	18	.	.
Cc1ccc(C(=O)Oc2cccc(NC(=O)c3ccco3)c2)cc1S(=O)(=O)N1CCC(C)CC1	60*	-1.7	85*	11	0.4	0.1
CC(NC(=O)NC1CCCCC1)C(c1cccs1)N1CCN(c2ccccc2)CC1 (configuration not stated)	30	-2.8	26	7	0.7	0.7
CCN(CC)C(=O)c1c2c(nc3ccccc13)-c1ccccc1CC2	24	-4.9*	65*	4	0.8	0.4
COc1cccc(NC(=O)NCc2cccn2C)c1	26	0.069	5	-4	0.7	1
SMILES	CYP2C19 inhib	Cav32 inh	CYP2C9 inhib	HIV Rev-RRE inh	CYP2C19 activ	CYP2C9 act
Nc1cc2c(cc1C(=O)c1ccc(Cl)cc1)OCCO2	61*	-1	70*	4	0.4	0.3
O=C(Cn1nnc2ccccc2c1=O)NC1CCCc2ccccc21 (configuration not stated)	-9	1.4	-3	5	1.1	1
Cc1ccc(N(CC(=O)O)S(C)(=O)=O)cc1Cl	1	1.5	6	5	1	0.9
O=C(CCCl)Nc1cc(SCCO)cc([N+](=O)[O-])c1	13	-1.2	23	4	0.9	0.8
O=C(N[C@H](CO)[C@H](O)c1ccc([N+](=O)[O-])cc1)C(Cl)Cl	.	-1.9	.	.	.	.
CC(=O)Nc1nc(C)c(-c2csc(Nc3ccc(O)cc3)n2)s1	6	0.67	76*	-3	0.9	0.2
Cc1cc(N2CCCCC2)nc2ccc(NC(=O)c3ccc(Br)o3)cc12	94*	-4.9*	81*	12	0.1	0.2
CN(C)Cc1c(O)ccc2c3c(c(=O)oc12)CCCCC3	0	0.14	-17	8	1	1.2
CC(C)NC(=O)c1cnc(Sc2ncc(C(F)(F)F)cc2Cl)n1C	25	0.35	-109	10	0.7	2.1*
CCCc1ccc(OCC(O)CN2CCN(c3ccccc3)CC2)cc1 (configuration not stated)	73*	-2.5	38	6	0.3	0.6
COc1ccc(NS(=O)(=O)c2ccc3c(c2)n(C)c(=O)n3C)cc1	27	-3.8*	74*	7	0.7	0.3
Cn1cccc1C(=O)NC(=O)CSc1nc2ccccc2s1	4	-0.13	-55	1	1	1.5
CC(=O)C1=C(C)OC(N)=C(C#N)C1c1cc2cc(C)c(C)cc2nc1Cl (configuration not stated)	87*	.	25	5	0.1	0.8
COC(=O)CN(c1ccc2c(c1)OCO2)S(C)(=O)=O	46	0.56	12	5	0.5	0.9
COc1ccc(C2C(Oc3ccccc3C)C(=O)N2Cc2ccc(F)cc2)cc1OC (configuration not stated)	90*	-4.7*	76*	11	0.1	0.2
O=C(CCCN1C(=O)CCC1=O)Nc1ccccc1F	12	0.096	20	3	0.9	0.8
COc1cccc(-n2c(SCC(=O)NCc3ccco3)nnc2-c2c[nH]c3ccccc23)c1	66*	-0.16	59*	0	0.3	0.4
COCc1c(C(=O)OCC(=O)N2c3ccccc3NC(=O)C2(C)C)oc2ccccc12	12	0.16	31	2	0.9	0.7
CCNC(=O)COc1cccc2ccccc12	54*	-0.19	-11	-5	0.5	1.1
CC1=C(C(=O)OCc2ccccc2)C(c2ccc(C(C)(C)C)cc2)NC(=O)N1CCCCCC(=O)O (configuration not stated)	.	0.0066	.	.	.	.
CC(C)(C)OC(=O)N1CCN(c2ccc(CNC(=O)c3ccc(Cl)cc3)cc2)CC1	38	-1.8	48	-3	0.6	0.5
